Results on 13 compounds are retold here after PubChem BioAssay.

Active and inactive are the calls of the source.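 How the source made its calls, unless noted: active means inhibition of the reporter signal at or above 50%; inactive means inhibition below 50%.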

Experiment [1] in a line: inhibitors of TNFa-induced NFkB p65 translocation, primary screen, imaging, HUVEC, MLSMR starter and 10KST1 sets (AID 438;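 active means inhibition above 20% together with a positive visual image hit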;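 further: compound added about 3h40 before a 20 min TNFalpha stimulation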;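 on inhibition: signal is the nuclear over cytoplasmic p65 intensity ratio per well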). The following applies: HUVEC TNFa-induced p65 nuclear translocation; cell count: measured here: nuclei count (cytotoxicity indicator), at 2.08 µM; inhibition: at 2 µM, stronger effect = higher value, 0% TNFa-plus-vehicle, 100% no-TNFa wells.
Experiment [2] in a line: reduction of polyQ htt aggregates in cells – imaging, exon1htt(103Q)mCFP cells, high-content imaging, primary screen (AID 483;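 active means visual image review flags a hit and inhibition of aggregation exceeds 20%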;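 further: compound exposure lasted 3 days before fixation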;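 on nuclei count: percent of the per-plate median nuclei count of sample wells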). The following applies: exon1htt(103Q)mCFP cell line, aggregate imaging, at 2 µM; inhibition of aggregation: stronger effect = higher value; nuclei count: measured here: cell count, toxicity.
Experiment [3] in a line: endothelial E-selectin expression blockers – imaging, HUVEC, immunofluorescence, MLSMR starter and 10KST1 sets, primary screen (AID 487;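 active means visually confirmed hit in the image check and inhibition above 20%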;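 on inhibition: signal is fraction of cell area covered by stained E-selectin grains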;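 on nuclei count: 100% = median nuclei count of all wells on the same plate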). The following applies: HUVEC TNFalpha-induced E-selectin immunofluorescence imaging, at 2 µM; inhibition: stronger effect = higher value; nuclei count: measured here: cell number, toxicity.
The target in experiment [4] is Voltage-gated potassium channel subunit beta-2 (Rattus norvegicus) (UniProt P62483). Put plainly: inhibitors of rat Kvbeta2 reductase activity – biochemical, NADPH fluorescence, primary screen (AID 622;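 active means fluorescence slope higher than the sample average by over 3 SD, cut at about -0.22 in these data, passing the limit was not always enough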;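 further: slope of raw intensity against log time taken from 70 to 1610 s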). Conditions: recombinant KvBeta, 4-cyanobenzaldehyde reduction, at 10 µM, stronger effect = higher value.
Experiment [5] has the same target. Nature of the experiment: enhancers of rat Kvbeta2 NADPH turnover – biochemical, NADPH fluorescence, primary screen (AID 623;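 active means NADPH fluorescence slope more negative than the mean of all samples by about 3 SD, 99.7% confidence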;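 further: fluorescence intensity change per second fitted from 20 to 320 s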). The following applies: Recombinant KvBeta, NADPH fluorescence decrease slope, 10 min; at 10 µM; stronger effect = lower value.
Experiment [6] addresses Muscarinic acetylcholine receptor M4 (Homo sapiens) (UniProt P08173). Nature of the experiment: M4-linked GIRK flux change, two-sided – cell-based, HEK293 M4/GIRK, thallium flux, BTC-AM, M4 allosteric agonist project, primary screen (AID 625;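 active means fluorescence slope after compound addition differing from the mean of all tested samples at 99.7% confidence, mostly higher but some lower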;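 further: thallium influx through GIRK channels coupled to M4 in HEK293 cells with BTC-AM dye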). The following applies: at 10 µM, actives lie on both sides. In outline:
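Material: HEK293 cells with M4 receptor and GIRK channels; Times: cells overnight at 37 °C, BTC-AM loading 1 h, reads 2 min total; Technique: kinetic BTC-AM fluorescence sampled at 1 Hz, 10 s pre-addition baseline; Read-out basis: slope over 15–24 s of trace normalized to starting intensity; Controls: carbachol positive, DMSO negative.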

A short description of experiment [7]: blockers of RIG-like receptor reporter activation – cell-based, Sendai virus stimulus, luciferase, 10K MLSCN set, TLR/RLR signaling modifier project, primary screen (AID 602276;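 active means inhibition at or above 50% at 10 µM; inactive means inhibition below 50%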;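 further: firefly luciferase from ISG56 promoter only with Renilla not read in this screen; 0% = Sendai virus plus DMSO and 100% = medium plus DMSO without virus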). The following applies: HEK293 RL24 IRF3 luciferase reporter, at 10 µM, stronger effect = higher value.
The nature of experiment [8]: TLR3 IRF3 reporter activation blockers – cell-based, poly I:C stimulus, luciferase, 10K MLSCN set, primary screen (AID 602277). The following applies: HEK293-TLR3 RL24 IRF3 luciferase reporter, at 10 µM, stronger effect = higher value. For orientation: A reporter such as luciferase makes a cellular process visible.

Chain of Voltage-gated potassium channel subunit beta-2 (Rattus norvegicus) (P62483 whole entry, looked up): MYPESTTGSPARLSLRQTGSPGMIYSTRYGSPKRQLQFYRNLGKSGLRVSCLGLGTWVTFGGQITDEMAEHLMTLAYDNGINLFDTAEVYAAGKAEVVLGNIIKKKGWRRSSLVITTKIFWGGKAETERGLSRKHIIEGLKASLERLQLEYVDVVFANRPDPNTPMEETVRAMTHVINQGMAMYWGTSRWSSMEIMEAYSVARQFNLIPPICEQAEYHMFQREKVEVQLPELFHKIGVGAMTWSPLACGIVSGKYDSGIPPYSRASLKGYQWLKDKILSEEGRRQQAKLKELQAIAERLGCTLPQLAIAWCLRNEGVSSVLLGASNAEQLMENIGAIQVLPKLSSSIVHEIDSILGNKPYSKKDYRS
Chain of Muscarinic acetylcholine receptor M4 (Homo sapiens) (P08173 whole entry, looked up): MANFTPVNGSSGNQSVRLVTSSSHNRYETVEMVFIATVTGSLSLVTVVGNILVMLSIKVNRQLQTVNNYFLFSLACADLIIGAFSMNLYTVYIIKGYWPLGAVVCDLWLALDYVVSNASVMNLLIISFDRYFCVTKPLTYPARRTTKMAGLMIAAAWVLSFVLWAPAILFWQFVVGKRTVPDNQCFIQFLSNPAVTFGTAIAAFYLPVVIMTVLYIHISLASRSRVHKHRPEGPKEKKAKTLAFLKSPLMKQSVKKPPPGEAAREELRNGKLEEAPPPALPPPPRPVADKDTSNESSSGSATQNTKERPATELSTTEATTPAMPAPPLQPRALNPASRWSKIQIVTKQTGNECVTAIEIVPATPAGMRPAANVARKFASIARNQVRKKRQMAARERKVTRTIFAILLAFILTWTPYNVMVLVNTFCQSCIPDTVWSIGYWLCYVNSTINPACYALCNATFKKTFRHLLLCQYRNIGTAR

Turning to `CCOC(=O)c1c(NC(=O)c2ccoc2C)sc2c1CCC2`, the cell count in experiment [1] came to 310. Further, the inhibition in experiment [1] was 0% (inactive); in experiment [3], -3.2% (inactive); in experiment [7], 15.7% (inactive); in experiment [8], -10.1% (inactive). For the same compound, the inhibition of aggregation in experiment [2] is -0.4% (inactive). For the same compound, the nuclei count in experiment [2] worked out at 96.2%; in experiment [3], 96.3%. The fluorescence slope in experiment [4] was -0.407 (inactive); in experiment [6] it was 0.00584 (inactive). In experiment [5], the NADPH fluorescence slope is -1.2e-05 (inactive).
On to `CCc1nnc(NC(=O)C2CCN(c3nccc(C)n3)CC2)s1`, for which, in experiment [1], the cell count amounted to 533. Moreover, the inhibition in experiment [1] is 0.5% (inactive); in experiment [3] it was -13.3% (inactive); in experiment [7], 11% (inactive); in experiment [8] it was 14.7% (inactive). Besides, in experiment [2], the inhibition of aggregation is 0.2% (inactive). The nuclei count amounted to 103% in experiment [2] and 96.9% in experiment [3]. For the same compound, the fluorescence slope in experiment [4] is -0.317 (inactive); in experiment [6] it was 0.00544 (inactive). For the same compound, the NADPH fluorescence slope in experiment [5] was -3.6e-05 (inactive).
Turning to `Cc1ccc(C(=O)CSc2nnc(-c3cccnc3)n2N)cc1`, the cell count in experiment [1] came out at 614. Besides, the inhibition in experiment [1] was -20.3% (inactive); in experiment [3], 5.4% (inactive); in experiment [7], -0.185% (inactive); in experiment [8], 51.1% (active). The inhibition of aggregation in experiment [2] was -15.4% (inactive). For the same compound, the nuclei count in experiment [2] was 89.2%; in experiment [3], 95.7%. In addition, the fluorescence slope in experiment [4] was -0.534 (inactive); in experiment [6], 0.00446 (inactive). Further, the NADPH fluorescence slope in experiment [5] is -5.6e-05 (inactive).
For `COc1ccc(-c2cnc(SCC(=O)Nc3ccc4c(c3)OCO4)n2Cc2ccco2)cc1`, in experiment [1], the cell count is 450. Besides, the inhibition in experiment [1] is 17.8% (inactive); in experiment [3], -1.8% (inactive); in experiment [7], 2.4% (inactive); in experiment [8], 36.8% (inactive). Moreover, in experiment [2], the inhibition of aggregation was -8.7% (inactive). Moreover, the nuclei count was determined as 105% in experiment [2] and 110% in experiment [3]. In addition, the fluorescence slope was -0.5 (inactive) in experiment [4] and 0.00501 (inactive) in experiment [6]. Also, the NADPH fluorescence slope in experiment [5] is -2.5e-05 (inactive).
Take `O=C(COC(=O)c1ccc(S(=O)(=O)Nc2ccccc2)cc1)NCCN1C(=O)CSC1=O`: the cell count in experiment [1] is 396. Also, the inhibition was -3.1% (inactive) in experiment [1], -88.8% (inactive) in experiment [3], 0.13% (inactive) in experiment [7] and 19.9% (inactive) in experiment [8]. Besides, in experiment [2], the inhibition of aggregation is 2.9% (inactive). The nuclei count amounted to 105% in experiment [2] and 117% in experiment [3]. Further, the fluorescence slope is -0.372 (inactive) in experiment [4] and 0.0079 (inactive) in experiment [6]. Further, the NADPH fluorescence slope in experiment [5] is -8.7e-05 (inactive).
Take `CN(C)c1cccc(N=C2C=C(N3CCOCC3)CC(C)(C)C2)c1`: in experiment [1], the cell count was 473. The inhibition in experiment [1] is 2.4% (inactive); in experiment [3], -54.6% (inactive); in experiment [7], -0.858% (inactive); in experiment [8], 16.5% (inactive). Moreover, the inhibition of aggregation in experiment [2] was 8.4% (inactive). In addition, the values for the nuclei count in experiment [2] and in experiment [3] were 86.3% and 116%, respectively. Also, the fluorescence slope in experiment [4] is -0.55 (inactive); in experiment [6], 0.00498 (inactive). Besides, the NADPH fluorescence slope in experiment [5] was -1.9e-05 (inactive).
Turning to `C=CCN(CC=C)C(=O)CN1C(=O)c2ccccc2C1=O`, the cell count in experiment [1] came to 356. Further, the inhibition in experiment [1] was 0.2% (inactive); in experiment [3] it was -103% (inactive); in experiment [7] it was 19.9% (inactive); in experiment [8], 22.1% (inactive). Besides, the inhibition of aggregation in experiment [2] was 27.5% (inactive). Moreover, the nuclei count in experiment [2] is 83.2%; in experiment [3] it was 117%. Besides, the fluorescence slope in experiment [4] was -0.572 (inactive); in experiment [6], 0.0065 (inactive). Further, the NADPH fluorescence slope in experiment [5] is -1.3e-05 (inactive).
With `COCc1cc(C)c2c(N)c(C#N)sc2n1`, the cell count in experiment [1] is 549. Further, the inhibition in experiment [1] was 2.2% (inactive); in experiment [3] it was 22.2% (inactive); in experiment [7], -19.7% (inactive); in experiment [8], -33.5% (inactive). The inhibition of aggregation in experiment [2] is -26% (inactive). Also, the nuclei count in experiment [2] stood at 60.8%; in experiment [3], 108%. The values for the fluorescence slope in experiment [4] and in experiment [6] were -0.324 (inactive) and 0.00504 (inactive), respectively. Moreover, in experiment [5], the NADPH fluorescence slope was 2.3e-06 (inactive).
`CCCn1c(=O)c2ccccc2n2c(SCc3cc(=O)n4ccsc4n3)nnc12`: the cell count in experiment [1] was 556. Moreover, the inhibition was -10.8% (inactive) in experiment [1], -8.3% (inactive) in experiment [3], 1.22% (inactive) in experiment [7] and 12% (inactive) in experiment [8]. In addition, the inhibition of aggregation in experiment [2] is -7% (inactive). Besides, the nuclei count stood at 90.4% in experiment [2] and 136% in experiment [3]. The fluorescence slope in experiment [4] is -0.479 (inactive); in experiment [6], 0.00554 (inactive). For the same compound, the NADPH fluorescence slope in experiment [5] was 1.9e-05 (inactive).
On to `COc1cccc(CNC(=O)CCn2c(=O)oc3ccccc32)c1`, for which the cell count in experiment [1] turned out to be 277. Also, the inhibition was -11.3% (inactive) in experiment [1], -28.3% (inactive) in experiment [3], 14.4% (inactive) in experiment [7] and 20.5% (inactive) in experiment [8]. In addition, the inhibition of aggregation in experiment [2] was 21.1% (inactive). For the same compound, the values for the nuclei count in experiment [2] and in experiment [3] were 8.9% and 104%, respectively. Moreover, the fluorescence slope in experiment [4] was -0.551 (inactive); in experiment [6] it was 0.0058 (inactive). Besides, the NADPH fluorescence slope in experiment [5] was 5e-05 (inactive).
In the case of `COc1cccc(CN(C)CC(=O)NC(=O)NCc2ccco2)c1`, the cell count in experiment [1] worked out at 608. Further, the inhibition in experiment [1] is 2.7% (inactive); in experiment [3], -58.6% (inactive); in experiment [7] it was -13.4% (inactive); in experiment [8] it was -18.8% (inactive). The inhibition of aggregation in experiment [2] was -3.5% (inactive). The nuclei count in experiment [2] was found to be 101%; in experiment [3] it was 180%. Moreover, the results for the fluorescence slope in experiment [4] and in experiment [6] were -0.49 (inactive) and 0.00617 (inactive), respectively. Moreover, the NADPH fluorescence slope in experiment [5] is 2.9e-05 (inactive).
As to `Cc1ccc(NC(=O)N2CCC(c3nc4c(nnn4Cc4cccc(Cl)c4)c(=O)[nH]3)CC2)cc1`, the cell count in experiment [1] amounted to 811. Moreover, the inhibition is -4.8% (inactive) in experiment [1], -3.8% (inactive) in experiment [3], 8.55% (inactive) in experiment [7] and 21.7% (inactive) in experiment [8]. Moreover, the inhibition of aggregation in experiment [2] was -2.1% (inactive). Moreover, the values for the nuclei count in experiment [2] and in experiment [3] were 55.6% and 124%, respectively. The fluorescence slope in experiment [4] is -0.569 (inactive); in experiment [6] it was 0.00576 (inactive). Further, the NADPH fluorescence slope in experiment [5] was -7.6e-06 (inactive).
As to `Cc1ccc2nc(CSc3nnc(-c4ccco4)n3-c3ccccc3)cc(=O)n2c1`, the cell count in experiment [1] worked out at 509. Besides, the inhibition was -7.8% (inactive) in experiment [1], -175% (inactive) in experiment [3], -11% (inactive) in experiment [7] and -20% (inactive) in experiment [8]. Besides, the inhibition of aggregation in experiment [2] is -2% (inactive). Besides, the nuclei count in experiment [2] worked out at 115%; in experiment [3], 201%. Further, the values for the fluorescence slope in experiment [4] and in experiment [6] were -0.567 (inactive) and 0.00636 (inactive), respectively. Also, the NADPH fluorescence slope in experiment [5] was -1.2e-06 (inactive).

One may read the inhibition as the drop in the measured response relative to a control, in per cent.
